# Experimental data published in ChEMBL document CHEMBL2311425, “Histone deacetylase (HDAC) inhibitors with a novel connecting unit linker region reveal a selectivity profile for HDAC4 and HDAC5 with improved activity against chemoresistant cancer cells” (J Med Chem, 2013).
# Experiments:
# CAL-27 [1] = assay: Potentiation of 45 uM cisplatin-induced toxicity in 1 uM cisplatin resistant human CAL27 cells at 0.5 uM pretreated for 48 hrs followed by 1 uM cisplatin treatment by MTT assay; type: functional
# A2780 [2] = assay: Potentiation of 8 uM cisplatin-induced toxicity in 5 uM cisplatin resistant human A2780 cells at 0.25 uM pretreated for 48 hrs followed by 5 uM cisplatin treatment by MTT assay; type: functional
# MDA-MB-231 [3] = assay: Potentiation of 10 uM cisplatin-induced toxicity in 1 uM cisplatin resistant human MDA-MB-231 cells at 0.25 uM pretreated for 48 hrs followed by 1 uM cisplatin treatment by MTT assay; type: functional
# A2780 [4] = assay: Potentiation of 20 uM cisplatin-induced toxicity in 5 uM cisplatin resistant human A2780 cells at 1.5 uM pretreated for 48 hrs followed by 5 uM cisplatin treatment by MTT assay; type: functional
# A2780 [5] = assay: Potentiation of 5 uM cisplatin-induced toxicity in 5 uM cisplatin resistant human A2780 cells at 0.25 uM pretreated for 48 hrs followed by 5 uM cisplatin treatment by MTT assay; type: functional
# A2780 [6] = assay: Potentiation of 20 uM cisplatin-induced toxicity in 5 uM cisplatin resistant human A2780 cells at 0.25 uM pretreated for 48 hrs followed by 5 uM cisplatin treatment by MTT assay; type: functional
# A2780 [7] = assay: Potentiation of 5 uM cisplatin-induced toxicity in 5 uM cisplatin resistant human A2780 cells at 1.5 uM pretreated for 48 hrs followed by 5 uM cisplatin treatment by MTT assay; type: functional
# KYSE-510 [8] = assay: Potentiation of 3.16 uM cisplatin-induced toxicity in 0.5 uM cisplatin resistant human KYSE-510 cells at 0.25 uM pretreated for 48 hrs followed by 0.5 uM cisplatin treatment by MTT assay; type: functional
# CAL-27 [9] = assay: Potentiation of 5 uM cisplatin-induced toxicity in 1 uM cisplatin resistant human CAL27 cells at 1 uM pretreated for 48 hrs followed by 1 uM cisplatin treatment by MTT assay; type: functional
# KYSE-510 [10] = assay: Potentiation of 8 uM cisplatin-induced toxicity in 0.5 uM cisplatin resistant human KYSE-510 cells at 1.5 uM pretreated for 48 hrs followed by 0.5 uM cisplatin treatment by MTT assay; type: functional
# A2780 [11] = assay: Potentiation of 1 uM cisplatin-induced toxicity in 5 uM cisplatin resistant human A2780 cells at 0.5 uM pretreated for 48 hrs followed by 5 uM cisplatin treatment by MTT assay; type: functional
# CAL-27 [12] = assay: Potentiation of 2.5 uM cisplatin-induced toxicity in 1 uM cisplatin resistant human CAL27 cells at 1 uM pretreated for 48 hrs followed by 1 uM cisplatin treatment by MTT assay; type: functional
# MDA-MB-231 [13] = assay: Potentiation of 40 uM cisplatin-induced toxicity in 1 uM cisplatin resistant human MDA-MB-231 cells at 0.5 uM pretreated for 48 hrs followed by 1 uM cisplatin treatment by MTT assay; type: functional
# A2780 [14] = assay: Potentiation of 8 uM cisplatin-induced toxicity in 5 uM cisplatin resistant human A2780 cells at 0.5 uM pretreated for 48 hrs followed by 5 uM cisplatin treatment by MTT assay; type: functional
# KYSE-510 [15] = assay: Potentiation of 3.16 uM cisplatin-induced toxicity in 0.5 uM cisplatin resistant human KYSE-510 cells at 0.5 uM pretreated for 48 hrs followed by 0.5 uM cisplatin treatment by MTT assay; type: functional
# KYSE-510 [16] = assay: Cytotoxicity against cisplatin sensitive human KYSE-510 cells after 72 hrs by MTT assay; type: functional, cell-based; details: KYSE-510, 72 h
# MDA-MB-231 [17] = assay: Cytotoxicity against cisplatin resistant human MDA-MB-231 cells after 72 hrs by MTT assay; type: functional, cell-based; details: MDA-MB-231, 72 h
# A2780 [18] = assay: Potentiation of 10 uM cisplatin-induced toxicity in 5 uM cisplatin resistant human A2780 cells at 1 uM pretreated for 48 hrs followed by 5 uM cisplatin treatment by MTT assay; type: functional
# CAL-27 [19] = assay: Potentiation of 2.5 uM cisplatin-induced toxicity in 1 uM cisplatin resistant human CAL27 cells at 0.25 uM pretreated for 48 hrs followed by 1 uM cisplatin treatment by MTT assay; type: functional
# Histone deacetylase [20] = assay: Inhibition of HDAC in cisplatin resistant human MDA-MB-231 cells after 18 hrs by fluorescence assay; type: cell-based
# A2780 [21] = assay: Potentiation of 5 uM cisplatin-induced toxicity in 5 uM cisplatin resistant human A2780 cells at 0.5 uM pretreated for 48 hrs followed by 5 uM cisplatin treatment by MTT assay; type: functional
# KYSE-510 [22] = assay: Potentiation of 0.75 uM cisplatin-induced toxicity in 0.5 uM cisplatin resistant human KYSE-510 cells at 0.5 uM pretreated for 48 hrs followed by 0.5 uM cisplatin treatment by MTT assay; type: functional
# Summary of the method: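 Cisplatin-resistant Kyse510 CisR (derived by weekly cycles of cisplatin over 24−30 weeks), grown in RPMI 1640 with 10% FCS at 37 °C, 5% CO₂. Test agent added 48 h before cisplatin, then 72 h further incubation. Viability by MTT (read at 544/690 nm) relative to untreated control wells. Combination index by Chou−Talalay method. Mean of three experiments.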
# [23] = system: A2780 CisR (Homo sapiens); assay: cells; details: 72 h
# MDA-MB-231 [24] = assay: Potentiation of 25 uM cisplatin-induced toxicity in 1 uM cisplatin resistant human MDA-MB-231 cells at 1 uM pretreated for 48 hrs followed by 1 uM cisplatin treatment by MTT assay; type: functional
# Histone deacetylase [25] = assay: Inhibition of HDAC in cisplatin sensitive human CAL27 cells after 18 hrs by fluorescence assay; type: cell-based; details: cal-27
# MDA-MB-231 [26] = assay: Potentiation of 10 uM cisplatin-induced toxicity in 1 uM cisplatin resistant human MDA-MB-231 cells at 0.5 uM pretreated for 48 hrs followed by 1 uM cisplatin treatment by MTT assay; type: functional
# KYSE-510 [27] = assay: Potentiation of 1 uM cisplatin-induced toxicity in 0.5 uM cisplatin resistant human KYSE-510 cells at 0.25 uM pretreated for 48 hrs followed by 0.5 uM cisplatin treatment by MTT assay; type: functional
# KYSE-510 [28] = assay: Cytotoxicity against cisplatin resistant human KYSE-510 cells after 72 hrs by MTT assay; type: functional, cell-based; details: KYSE-510, 72 h
# CAL-27 [29] = assay: Potentiation of 1 uM cisplatin-induced toxicity in 1 uM cisplatin resistant human CAL27 cells at 1 uM pretreated for 48 hrs followed by 1 uM cisplatin treatment by MTT assay; type: functional
smiles,measurement,setting,value
Cc1cc(C)cc(C(=O)NOCCCCCC(=O)NO)c1,Activity,CAL-27 [1],Dose-dependent effect
same,fractional inhibitory concentration index (FICI),CAL-27 [1],0.31
same,Activity,A2780 [2],Dose-dependent effect
same,fractional inhibitory concentration index (FICI),A2780 [2],0.78
same,Activity,MDA-MB-231 [3],Dose-dependent effect
same,Activity,A2780 [4],Dose-dependent effect
same,fractional inhibitory concentration index (FICI),A2780 [4],0.64
same,Activity,A2780 [5],Dose-dependent effect
same,fractional inhibitory concentration index (FICI),A2780 [5],0.85
same,Activity,A2780 [6],Dose-dependent effect
same,fractional inhibitory concentration index (FICI),A2780 [6],0.76
same,Activity,A2780 [7],Dose-dependent effect
same,fractional inhibitory concentration index (FICI),A2780 [7],0.81
same,Activity,KYSE-510 [8],Dose-dependent effect
same,fractional inhibitory concentration index (FICI),KYSE-510 [8],0.18
same,Activity,CAL-27 [9],Dose-dependent effect
same,fractional inhibitory concentration index (FICI),CAL-27 [9],0.26
same,Activity,KYSE-510 [10],Dose-dependent effect
same,fractional inhibitory concentration index (FICI),KYSE-510 [10],0.16
same,Activity,A2780 [11],Dose-dependent effect
same,fractional inhibitory concentration index (FICI),A2780 [11],0.85
same,Activity,CAL-27 [12],Dose-dependent effect
same,fractional inhibitory concentration index (FICI),CAL-27 [12],0.38
same,Activity,MDA-MB-231 [13],Dose-dependent effect
same,fractional inhibitory concentration index (FICI),MDA-MB-231 [13],0.88
same,Activity,A2780 [14],Dose-dependent effect
same,fractional inhibitory concentration index (FICI),A2780 [14],0.66
same,Activity,KYSE-510 [15],Dose-dependent effect
same,fractional inhibitory concentration index (FICI),KYSE-510 [15],0.09
same,IC50,KYSE-510 [16],2960 nM
same,IC50,MDA-MB-231 [17],1680 nM
same,Activity,A2780 [18],Dose-dependent effect
same,fractional inhibitory concentration index (FICI),A2780 [18],0.61
same,Activity,CAL-27 [19],Dose-dependent effect
same,IC50,Histone deacetylase [20],410 nM
same,Activity,A2780 [21],Dose-dependent effect
same,fractional inhibitory concentration index (FICI),A2780 [21],0.73
same,Activity,KYSE-510 [22],Dose-dependent effect
same,fractional inhibitory concentration index (FICI),KYSE-510 [22],0.07
same,IC50,[23],320 nM
same,Activity,MDA-MB-231 [24],Dose-dependent effect
same,fractional inhibitory concentration index (FICI),MDA-MB-231 [24],0.72
same,IC50,Histone deacetylase [25],360 nM
same,Activity,MDA-MB-231 [26],Dose-dependent effect
same,Activity,KYSE-510 [27],Dose-dependent effect
same,fractional inhibitory concentration index (FICI),KYSE-510 [27],0.13
same,IC50,KYSE-510 [28],2480 nM
same,Activity,CAL-27 [29],Dose-dependent effect
